Assay results as given in the M2OR odorant receptor database.

Legend:
Details in all cases: stereoisomer not certain
[1] = biological target: T1, UniProt Q8VG27
T1 sequence (whole entry): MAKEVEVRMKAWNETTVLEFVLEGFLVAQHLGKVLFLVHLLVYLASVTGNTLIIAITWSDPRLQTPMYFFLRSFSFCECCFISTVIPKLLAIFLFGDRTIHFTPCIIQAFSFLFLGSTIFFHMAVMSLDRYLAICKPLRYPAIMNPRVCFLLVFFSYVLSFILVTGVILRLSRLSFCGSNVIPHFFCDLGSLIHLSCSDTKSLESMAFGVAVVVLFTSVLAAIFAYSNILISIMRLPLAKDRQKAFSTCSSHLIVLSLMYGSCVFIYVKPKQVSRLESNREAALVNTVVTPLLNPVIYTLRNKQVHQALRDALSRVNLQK
Outline: (§1)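 Values were gathered from published papers (main text and supplementary material), with extra details requested from the original authors when needed, and checked for typos and inconsistencies. Each receptor–molecule pair is called responsive (active) if the original authors judged the measured signal statistically different from baseline, and non-responsive (inactive) otherwise. Assay methods varied by source, often transient mammalian cell-line luciferase assays. Recorded details include cell line, G-protein, co-transfected protein and tags.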

[2] = biological target: T2, UniProt Q8VG53
T2 sequence (whole entry): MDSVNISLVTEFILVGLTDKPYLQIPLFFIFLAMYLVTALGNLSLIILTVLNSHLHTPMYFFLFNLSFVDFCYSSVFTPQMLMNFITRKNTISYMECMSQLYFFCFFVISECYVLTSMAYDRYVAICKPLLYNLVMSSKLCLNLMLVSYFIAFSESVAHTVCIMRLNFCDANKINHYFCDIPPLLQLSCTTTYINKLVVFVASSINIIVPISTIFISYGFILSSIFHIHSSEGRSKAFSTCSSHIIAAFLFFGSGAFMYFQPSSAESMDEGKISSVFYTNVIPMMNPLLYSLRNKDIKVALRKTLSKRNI
Outline: as §1

[3] = biological target: T3, UniProt Q8VG64
T3 sequence (whole entry): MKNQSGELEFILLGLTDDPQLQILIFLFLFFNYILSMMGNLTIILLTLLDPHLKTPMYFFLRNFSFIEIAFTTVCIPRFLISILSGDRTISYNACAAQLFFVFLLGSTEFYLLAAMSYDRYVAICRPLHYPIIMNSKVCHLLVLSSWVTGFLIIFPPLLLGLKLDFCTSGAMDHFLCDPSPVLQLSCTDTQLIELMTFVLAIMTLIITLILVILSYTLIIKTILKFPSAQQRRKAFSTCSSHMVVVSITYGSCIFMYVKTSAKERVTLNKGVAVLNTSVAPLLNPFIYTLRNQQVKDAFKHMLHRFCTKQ
Outline: as §1

[4] = biological target: T4, UniProt Q8VGB9
T4 sequence (whole entry): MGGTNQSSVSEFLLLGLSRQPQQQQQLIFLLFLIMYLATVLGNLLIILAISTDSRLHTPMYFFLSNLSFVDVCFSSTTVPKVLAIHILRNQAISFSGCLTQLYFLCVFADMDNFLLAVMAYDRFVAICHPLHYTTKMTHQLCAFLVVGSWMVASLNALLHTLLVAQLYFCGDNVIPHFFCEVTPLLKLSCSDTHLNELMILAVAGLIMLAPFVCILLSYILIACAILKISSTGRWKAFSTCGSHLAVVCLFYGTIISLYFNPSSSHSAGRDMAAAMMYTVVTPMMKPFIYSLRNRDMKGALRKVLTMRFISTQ
Outline: as §1

[5] = biological target: T5, UniProt Q8VGC6
T5 sequence (whole entry): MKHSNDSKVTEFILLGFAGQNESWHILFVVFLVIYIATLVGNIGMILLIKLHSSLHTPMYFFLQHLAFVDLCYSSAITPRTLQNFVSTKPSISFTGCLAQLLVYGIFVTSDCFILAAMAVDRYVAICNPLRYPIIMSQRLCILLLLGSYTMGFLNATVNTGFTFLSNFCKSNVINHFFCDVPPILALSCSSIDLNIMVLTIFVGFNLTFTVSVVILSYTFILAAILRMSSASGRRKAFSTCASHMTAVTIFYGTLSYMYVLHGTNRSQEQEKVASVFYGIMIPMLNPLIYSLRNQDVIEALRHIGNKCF
Outline: as §1

[6] = biological target: T6, UniProt Q8VGJ3
T6 sequence (whole entry): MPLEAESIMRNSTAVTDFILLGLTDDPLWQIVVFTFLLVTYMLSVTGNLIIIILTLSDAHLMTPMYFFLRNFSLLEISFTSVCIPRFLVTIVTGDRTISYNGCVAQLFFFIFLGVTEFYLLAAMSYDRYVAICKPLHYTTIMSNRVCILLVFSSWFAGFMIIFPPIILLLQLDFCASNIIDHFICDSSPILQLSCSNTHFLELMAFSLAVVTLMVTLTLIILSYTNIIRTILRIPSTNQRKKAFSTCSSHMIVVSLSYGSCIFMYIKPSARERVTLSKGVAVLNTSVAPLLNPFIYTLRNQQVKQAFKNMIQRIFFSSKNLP
Outline: as §1

[7] = biological target: T7, UniProt Q8VGL0
T7 sequence (whole entry): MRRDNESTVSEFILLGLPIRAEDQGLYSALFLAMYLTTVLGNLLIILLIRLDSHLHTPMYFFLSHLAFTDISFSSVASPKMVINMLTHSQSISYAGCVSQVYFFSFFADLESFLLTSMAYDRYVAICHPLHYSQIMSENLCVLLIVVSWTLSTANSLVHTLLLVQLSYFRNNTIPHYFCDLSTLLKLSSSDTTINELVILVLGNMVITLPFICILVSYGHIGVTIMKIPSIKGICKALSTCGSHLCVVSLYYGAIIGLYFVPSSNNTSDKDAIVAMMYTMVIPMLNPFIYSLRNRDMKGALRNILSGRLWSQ
Outline: as §1

[8] = biological target: UniProt Q8VG28
Chain of UniProt Q8VG28 (Q8VG28 as listed by the source): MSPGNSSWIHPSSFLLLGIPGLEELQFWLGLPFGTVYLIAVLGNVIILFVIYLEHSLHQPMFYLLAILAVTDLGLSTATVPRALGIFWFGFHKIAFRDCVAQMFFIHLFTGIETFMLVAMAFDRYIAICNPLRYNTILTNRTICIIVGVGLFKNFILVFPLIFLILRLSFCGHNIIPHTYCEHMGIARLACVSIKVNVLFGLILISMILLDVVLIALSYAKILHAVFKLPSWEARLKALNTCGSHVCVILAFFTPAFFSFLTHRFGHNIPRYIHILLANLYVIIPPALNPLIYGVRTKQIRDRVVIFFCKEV
Outline: as §1

[9] = biological target: T8, UniProt Q8VG49
T8 sequence (whole entry): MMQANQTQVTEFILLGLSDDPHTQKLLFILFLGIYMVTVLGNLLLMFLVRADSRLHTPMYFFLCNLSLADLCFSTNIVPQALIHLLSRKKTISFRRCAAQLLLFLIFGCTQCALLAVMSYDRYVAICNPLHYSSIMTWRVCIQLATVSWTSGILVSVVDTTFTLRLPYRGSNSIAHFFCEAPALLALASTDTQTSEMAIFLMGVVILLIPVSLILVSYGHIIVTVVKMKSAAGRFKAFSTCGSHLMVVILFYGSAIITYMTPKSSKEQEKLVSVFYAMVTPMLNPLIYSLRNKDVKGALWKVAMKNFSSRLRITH
Outline: as §1

[10] = biological target: T9, UniProt Q8VG77
T9 sequence (whole entry): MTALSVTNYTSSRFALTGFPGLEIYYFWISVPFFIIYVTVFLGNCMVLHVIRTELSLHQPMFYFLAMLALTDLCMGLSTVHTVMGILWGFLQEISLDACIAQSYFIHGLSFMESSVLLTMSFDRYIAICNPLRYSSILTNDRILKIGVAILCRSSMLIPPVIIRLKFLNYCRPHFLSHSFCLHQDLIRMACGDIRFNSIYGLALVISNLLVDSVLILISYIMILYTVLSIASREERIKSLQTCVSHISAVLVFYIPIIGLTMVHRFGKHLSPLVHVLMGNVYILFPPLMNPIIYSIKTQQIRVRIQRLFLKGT
Outline: as §1

[11] = biological target: T10, UniProt Q8VG96
T10 sequence (whole entry): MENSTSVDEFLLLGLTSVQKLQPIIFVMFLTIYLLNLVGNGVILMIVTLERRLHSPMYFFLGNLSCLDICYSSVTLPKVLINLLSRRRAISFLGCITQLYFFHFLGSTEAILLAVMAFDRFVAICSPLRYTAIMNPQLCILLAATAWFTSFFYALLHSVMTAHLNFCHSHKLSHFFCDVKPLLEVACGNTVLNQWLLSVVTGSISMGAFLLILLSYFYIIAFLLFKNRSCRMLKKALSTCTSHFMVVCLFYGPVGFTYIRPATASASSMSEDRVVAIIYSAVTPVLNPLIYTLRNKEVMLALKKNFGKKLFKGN
Outline: as §1

[12] = biological target: T11, UniProt Q8VGD7
T11 sequence (whole entry): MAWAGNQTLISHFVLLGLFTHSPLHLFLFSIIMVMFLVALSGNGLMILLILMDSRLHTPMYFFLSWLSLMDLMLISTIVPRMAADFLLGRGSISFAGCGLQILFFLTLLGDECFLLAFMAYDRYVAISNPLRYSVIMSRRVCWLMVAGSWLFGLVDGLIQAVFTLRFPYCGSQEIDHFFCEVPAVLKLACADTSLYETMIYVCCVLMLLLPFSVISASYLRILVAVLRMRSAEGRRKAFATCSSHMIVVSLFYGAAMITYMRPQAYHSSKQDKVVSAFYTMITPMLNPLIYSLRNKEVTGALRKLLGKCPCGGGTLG
Outline: as §1

[13] = biological target: T12, UniProt Q8VGH1
T12 sequence (whole entry): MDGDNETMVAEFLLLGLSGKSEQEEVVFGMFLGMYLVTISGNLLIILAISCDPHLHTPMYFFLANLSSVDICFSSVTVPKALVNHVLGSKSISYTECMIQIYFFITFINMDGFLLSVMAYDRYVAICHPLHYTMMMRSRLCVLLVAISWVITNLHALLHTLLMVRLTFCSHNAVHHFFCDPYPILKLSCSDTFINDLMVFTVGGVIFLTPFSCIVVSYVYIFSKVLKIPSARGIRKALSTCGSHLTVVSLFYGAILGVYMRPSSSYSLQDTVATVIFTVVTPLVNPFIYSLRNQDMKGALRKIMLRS
Outline: as §1

[14] = biological target: T13, UniProt Q8VGJ1
T13 sequence (whole entry): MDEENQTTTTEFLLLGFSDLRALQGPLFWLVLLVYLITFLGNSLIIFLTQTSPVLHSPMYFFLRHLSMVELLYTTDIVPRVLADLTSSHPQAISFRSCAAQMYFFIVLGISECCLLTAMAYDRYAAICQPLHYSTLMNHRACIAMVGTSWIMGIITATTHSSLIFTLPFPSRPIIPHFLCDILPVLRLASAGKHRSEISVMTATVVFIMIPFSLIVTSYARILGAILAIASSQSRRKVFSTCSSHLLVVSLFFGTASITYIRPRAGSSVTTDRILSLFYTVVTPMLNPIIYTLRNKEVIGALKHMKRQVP
Outline: as §1

[15] = biological target: T14, UniProt Q8VGJ5
T14 sequence (whole entry): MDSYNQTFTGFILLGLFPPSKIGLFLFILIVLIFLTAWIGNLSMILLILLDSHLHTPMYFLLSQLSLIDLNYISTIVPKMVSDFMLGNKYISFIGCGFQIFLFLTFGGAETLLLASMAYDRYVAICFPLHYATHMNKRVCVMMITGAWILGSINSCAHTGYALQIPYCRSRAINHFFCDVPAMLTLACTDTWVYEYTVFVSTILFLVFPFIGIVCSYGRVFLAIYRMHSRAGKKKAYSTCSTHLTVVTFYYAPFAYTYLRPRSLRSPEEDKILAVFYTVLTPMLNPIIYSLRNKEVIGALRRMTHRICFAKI
Outline: as §1

[16] = biological target: T15, UniProt Q8VGL7
T15 sequence (whole entry): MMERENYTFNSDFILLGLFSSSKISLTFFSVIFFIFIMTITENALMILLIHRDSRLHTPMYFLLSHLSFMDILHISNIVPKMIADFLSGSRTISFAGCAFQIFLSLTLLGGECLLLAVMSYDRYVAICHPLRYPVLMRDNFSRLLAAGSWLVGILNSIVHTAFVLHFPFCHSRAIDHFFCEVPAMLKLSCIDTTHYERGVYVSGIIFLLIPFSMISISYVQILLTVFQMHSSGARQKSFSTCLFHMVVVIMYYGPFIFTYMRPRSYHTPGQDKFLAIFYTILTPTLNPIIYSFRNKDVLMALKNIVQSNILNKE
Outline: as §1

Measured: odorant receptor agonist call

CC(C)=C1CCC(C)CC1=O (stereo unspecified)
inactive: [1] | [2] | [3] | [4] | [5] | [6] | [7]

C=C(C)C1CCC2(C)OC2C1 (stereo unspecified)
inactive: [1] | [2] | [3] | [4] | [5] | [6] | [7]

CC(C)CCN
inactive: [1] | [2] | [3] | [4] | [5] | [6] | [7]

CCC=CCCCCC=O
inactive: [1] | [2] | [3] | [4] | [5] | [6] | [7]

CC=CC(=O)C1=C(C)CCCC1(C)C
inactive: [1] | [2] | [3] | [4] | [5] | [6] | [7]

CCCC(C)C(=O)OCC (stereo unspecified)
inactive: [1] | [2] | [3] | [4] | [5] | [6] | [7]

CCCCCC(=Cc1ccccc1)C(OC)OC
inactive: [1] | [2] | [3] | [4] | [5] | [6] | [7]

CC(=O)OC1(C)CCC23CC1C(C)(C)C2CCC3C (stereo unspecified)
inactive: [1] | [2] | [3] | [4] | [5] | [6] | [7]

CCc1occc(=O)c1O
inactive: [1] | [2] | [3] | [4] | [5] | [6] | [7]

O=C(Cl)CCCCCCCC(=O)Cl
inactive: [5]

O=C([O-])CCCCC(=O)[O-].[H+].[H+]
inactive: [8]

CCC(C(=O)O)c1ccccc1 (stereo unspecified)
not listed: [1] | [2] | [3] | [4] | [6] | [8]
inactive: all other assays above

CC1=CCC2CC1C2(C)C (stereo unspecified)
inactive: [5]
